Usually MIC stands for the lowest concentration found to suppress growth.

SMILES strings stand for the structures. Converted amounts (≈) assume the structure as drawn. The source made the active and inactive calls. No cut-off for these calls is given here.

The first assay relates to Candida albicans. Briefly: Antifungal activity against Candida albicans ATCC 10231 assessed as growth inhibition after 24 hrs by microbroth dilution method. Format: functional.
Conditions: not given
The procedure, abridged:
(§1)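 Tube dilution: each compound or positive control (norfloxacin, fluconazole) prepared in DMSO at 11 concentrations from 0.98 to 1000 µg/mL. Inoculum and sterile water added to tubes each holding 1 mL of compound solution. Tubes incubated 24 h and inspected for turbidity. MIC is the lowest concentration with no visible growth. Run in triplicate.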
(In general: Dilution methods test growth across graded concentrations, often in twofold steps.)
In the case of `N#Cc1c(F)c(Cl)c(Nc2ccc(Cl)cc2)c(C#N)c1F`, the MIC entry is “inactive”.

The assay is the same for the next values; noted with them: ATCC 10231, 24 h.
For the compound `OC(Cn1cncn1)(Cn1cncn1)c1ccc(F)cc1F` [FLUCONAZOLE], the MIC was determined as 1 µg/mL (≈ 3.27 µM).

Turning to `N#Cc1c(F)c(F)c(NCc2ccccc2)c(C#N)c1F`, the MIC amounted to 10.4 µg/mL (≈ 36.2 µM).

Take `N#Cc1c(N)c(Cl)c(F)c(C#N)c1F`: the MIC amounted to 15.6 µg/mL (≈ 73 µM).

On to `CCCSc1c(Cl)c(N)c(C#N)c(SCCC)c1C#N`, for which the MIC is over 1000 µg/mL.

As to `CCCSc1c(Cl)c(SCCC)c(C#N)c(F)c1C#N`, the minimal inhibitory concentration (MIC) was over 500 µg/mL.

On to `CCCSc1c(Cl)c(N)c(C#N)c(Cl)c1C#N`, for which the minimum inhibitory concentration (MIC) is over 1000 µg/mL.

Take `CCCSc1c(Cl)c(N)c(C#N)c(F)c1C#N`: the MIC is over 500 µg/mL.

The next assay has as its system Bacillus cereus. Briefly: Antibacterial activity against Bacillus cereus ATCC 14579 assessed as growth inhibition after 24 hrs by microbroth dilution method. The assay is classed as functional. The settings on record: ATCC 14579, 24 h. The procedure, abridged:
as §1
For `N#Cc1c(F)c(Cl)c(Nc2ccc(Cl)cc2)c(C#N)c1F`, the MIC was 417 µg/mL (≈ 1290 µM).

With `N#Cc1c(F)c(F)c(NCc2ccccc2)c(C#N)c1F`, the MIC was determined as 3.9 µg/mL (≈ 13.6 µM).

Turning to `N#Cc1c(N)c(Cl)c(F)c(C#N)c1F`, the MIC is over 1000 µg/mL.

On to `CCCSc1c(Cl)c(N)c(C#N)c(SCCC)c1C#N`, for which the minimum inhibitory concentration (MIC) is over 1000 µg/mL.

`CCCSc1c(Cl)c(SCCC)c(C#N)c(F)c1C#N`: the minimum inhibitory concentration (MIC) was over 1000 µg/mL.

As to `CCCSc1c(Cl)c(N)c(C#N)c(Cl)c1C#N`, the MIC is over 1000 µg/mL.

In the case of `CCCSc1c(Cl)c(N)c(C#N)c(F)c1C#N`, the minimal inhibitory concentration (MIC) is over 1000 µg/mL.

As for `CCn1cc(C(=O)O)c(=O)c2cc(F)c(N3CCNCC3)cc21` [NORFLOXACIN], the MIC was found to be 0.5 µg/mL (≈ 1.57 µM).

A further assay concerns Staphylococcus aureus. In words: Antibacterial activity against Staphylococcus aureus ATCC 6538 assessed as growth inhibition after 24 hrs by microbroth dilution method. Format: functional. Conditions: ATCC 6538, 24 h. The procedure, abridged:
as §1
On to `N#Cc1c(F)c(Cl)c(Nc2ccc(Cl)cc2)c(C#N)c1F`, for which the minimum inhibitory concentration (MIC) turned out to be 26 µg/mL (≈ 80.2 µM).

As to `N#Cc1c(F)c(F)c(NCc2ccccc2)c(C#N)c1F`, the MIC was determined as 1.3 µg/mL (≈ 4.53 µM).

Consider `N#Cc1c(N)c(Cl)c(F)c(C#N)c1F`, for which the MIC was 46.9 µg/mL (≈ 220 µM).

With `CCCSc1c(Cl)c(N)c(C#N)c(SCCC)c1C#N`, the MIC is 250 µg/mL (≈ 767 µM).

Regarding `CCCSc1c(Cl)c(SCCC)c(C#N)c(F)c1C#N`, the minimum inhibitory concentration (MIC) is 11.7 µg/mL (≈ 35.6 µM).

Regarding `CCCSc1c(Cl)c(N)c(C#N)c(Cl)c1C#N`, the MIC came to 500 µg/mL (≈ 1750 µM).

Regarding `CCCSc1c(Cl)c(N)c(C#N)c(F)c1C#N`, the minimum inhibitory concentration (MIC) was 1.6 µg/mL (≈ 5.93 µM).

As to `CCn1cc(C(=O)O)c(=O)c2cc(F)c(N3CCNCC3)cc21` [NORFLOXACIN], the minimal inhibitory concentration (MIC) amounted to 0.5 µg/mL (≈ 1.57 µM).

For the next assay, the system named is Candida albicans. Briefly: Antifungal activity against Candida albicans ATCC 10231 assessed as growth inhibition at 1000 ug/mL after 72 hrs by disk diffusion method. The assay is classed as functional.
Conditions: not given
The procedure, abridged: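 Candida grown and kept on Sabouraud glucose agar plates. Compounds screened at a fixed 1000 µg/mL, with fluconazole as positive control. Plates incubated at 26 °C for 72 h, then zones of inhibition measured in mm.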
In general terms: A growth-free zone around the sample is the usual read-out of agar diffusion tests.
As for `COc1ccc(Nc2c(Cl)c(Cl)c(C#N)c(Cl)c2C#N)cc1`, the “inhibition zone (IZ)” value is “inactive”.

Regarding `N#Cc1c(F)c(Cl)c(Nc2ccc(Cl)cc2)c(C#N)c1F`, the “inhibition zone (IZ)” value was “inactive”.

Consider `N#Cc1c(Cl)c(Cl)c(NCc2ccccc2)c(C#N)c1Cl`, for which the “inhibition zone (IZ)” value was “inactive”.

With `CCCSc1c(Cl)c(SCCC)c(C#N)c(F)c1C#N`, the “inhibition zone (IZ)” value was “inactive”.

The assay is the same for the next values; noted with them: ATCC 10231, 72 h, read-out: IZ.
Regarding `OC(Cn1cncn1)(Cn1cncn1)c1ccc(F)cc1F` [FLUCONAZOLE], the zone of inhibition at 1000 µg/mL worked out at 22.5 mm.

For `N#Cc1c(F)c(F)c(NCc2ccccc2)c(C#N)c1F`, the zone of inhibition at 1000 µg/mL amounted to 11.6 mm.

On to `N#Cc1c(N)c(Cl)c(F)c(C#N)c1F`, for which the zone of inhibition at 1000 µg/mL turned out to be 7.3 mm.

The test system of another assay is Pseudomonas aeruginosa. In words: Antibacterial activity against Pseudomonas aeruginosa ATCC 15442 assessed as growth inhibition at 1000 ug/mL after 24 hrs by disk diffusion method.
Conditions: not given
The assay is classed as functional.
For `COc1ccc(Nc2c(Cl)c(Cl)c(C#N)c(Cl)c2C#N)cc1`, the “inhibition zone (IZ)” value is “inactive”.

`N#Cc1c(Cl)c(Cl)c(NCc2ccccc2)c(C#N)c1Cl`: the “inhibition zone (IZ)” value was “inactive”.

On to `N#Cc1c(F)c(F)c(NCc2ccccc2)c(C#N)c1F`, for which the “inhibition zone (IZ)” value was “inactive”.

As to `N#Cc1c(N)c(Cl)c(F)c(C#N)c1F`, the “inhibition zone (IZ)” value is “inactive”.

For the compound `CCCSc1c(Cl)c(N)c(C#N)c(SCCC)c1C#N`, the “inhibition zone (IZ)” value was “inactive”.

As for `CCCSc1c(Cl)c(SCCC)c(C#N)c(F)c1C#N`, the “inhibition zone (IZ)” value was “inactive”.

Consider `CCCSc1c(Cl)c(N)c(C#N)c(Cl)c1C#N`, for which the “inhibition zone (IZ)” value was “inactive”.

As for `CCCSc1c(Cl)c(N)c(C#N)c(F)c1C#N`, the “inhibition zone (IZ)” value was “inactive”.

Staying with this assay, now noted: ATCC 15442, 24 h, read-out: IZ.
Consider `N#Cc1c(F)c(Cl)c(Nc2ccc(Cl)cc2)c(C#N)c1F`, for which the zone of inhibition at 1000 µg/mL was found to be 7.6 mm.

For `CCn1cc(C(=O)O)c(=O)c2cc(F)c(N3CCNCC3)cc21` [NORFLOXACIN], the zone of inhibition at 1000 µg/mL came to 18 mm.

The next assay relates to Escherichia coli. Briefly: Antibacterial activity against Escherichia coli ATCC 8099 assessed as growth inhibition at 1000 ug/mL after 24 hrs by disk diffusion method. The assay is classed as functional.
Conditions: not given
For `COc1ccc(Nc2c(Cl)c(Cl)c(C#N)c(Cl)c2C#N)cc1`, the “inhibition zone (IZ)” value was “inactive”.

As for `N#Cc1c(F)c(Cl)c(Nc2ccc(Cl)cc2)c(C#N)c1F`, the “inhibition zone (IZ)” value was “inactive”.

With `N#Cc1c(Cl)c(Cl)c(NCc2ccccc2)c(C#N)c1Cl`, the “inhibition zone (IZ)” value is “inactive”.

As for `N#Cc1c(F)c(F)c(NCc2ccccc2)c(C#N)c1F`, the “inhibition zone (IZ)” value is “inactive”.

With `N#Cc1c(N)c(Cl)c(F)c(C#N)c1F`, the “inhibition zone (IZ)” value was “inactive”.

Consider `CCCSc1c(Cl)c(N)c(C#N)c(SCCC)c1C#N`, for which the “inhibition zone (IZ)” value is “inactive”.

For `CCCSc1c(Cl)c(SCCC)c(C#N)c(F)c1C#N`, the “inhibition zone (IZ)” value was “inactive”.

Regarding `CCCSc1c(Cl)c(N)c(C#N)c(Cl)c1C#N`, the “inhibition zone (IZ)” value was “inactive”.

For `CCCSc1c(Cl)c(N)c(C#N)c(F)c1C#N`, the “inhibition zone (IZ)” value was “inactive”.

Staying with this assay, now noted: ATCC 8099, 24 h, read-out: IZ.
`CCn1cc(C(=O)O)c(=O)c2cc(F)c(N3CCNCC3)cc21` [NORFLOXACIN]: the zone of inhibition at 1000 µg/mL turned out to be 31 mm.

The next assay deals with Staphylococcus aureus. In words: Antibacterial activity against Staphylococcus aureus ATCC 6538 assessed as growth inhibition at 1000 ug/mL after 24 hrs by disk diffusion method.
Conditions: not given
The assay is classed as functional.
In the case of `COc1ccc(Nc2c(Cl)c(Cl)c(C#N)c(Cl)c2C#N)cc1`, the “inhibition zone (IZ)” value is “inactive”.

On to `N#Cc1c(Cl)c(Cl)c(NCc2ccccc2)c(C#N)c1Cl`, for which the “inhibition zone (IZ)” value is “inactive”.

The same assay, now with this note: ATCC 6538, 24 h, read-out: IZ.
Consider `N#Cc1c(F)c(Cl)c(Nc2ccc(Cl)cc2)c(C#N)c1F`, for which the zone of inhibition at 1000 µg/mL was determined as 10.7 mm.

With `N#Cc1c(F)c(F)c(NCc2ccccc2)c(C#N)c1F`, the zone of inhibition at 1000 µg/mL was 19.3 mm.

On to `N#Cc1c(N)c(Cl)c(F)c(C#N)c1F`, for which the zone of inhibition at 1000 µg/mL came out at 8.6 mm.

As for `CCCSc1c(Cl)c(N)c(C#N)c(SCCC)c1C#N`, the zone of inhibition at 1000 µg/mL amounted to 7.5 mm.

As to `CCCSc1c(Cl)c(SCCC)c(C#N)c(F)c1C#N`, the zone of inhibition at 1000 µg/mL is 8.8 mm.

Regarding `CCCSc1c(Cl)c(N)c(C#N)c(Cl)c1C#N`, the zone of inhibition at 1000 µg/mL worked out at 7 mm.

As for `CCCSc1c(Cl)c(N)c(C#N)c(F)c1C#N`, the zone of inhibition at 1000 µg/mL was 8.5 mm.

Turning to `CCn1cc(C(=O)O)c(=O)c2cc(F)c(N3CCNCC3)cc21` [NORFLOXACIN], the zone of inhibition at 1000 µg/mL came out at 19.9 mm.

In a further assay the test system is Bacillus cereus. In words: Antibacterial activity against Bacillus cereus ATCC 14579 assessed as growth inhibition at 1000 ug/mL after 24 hrs by disk diffusion method. The assay is classed as functional.
Conditions: not given
As for `COc1ccc(Nc2c(Cl)c(Cl)c(C#N)c(Cl)c2C#N)cc1`, the “inhibition zone (IZ)” value is “inactive”.

With `N#Cc1c(Cl)c(Cl)c(NCc2ccccc2)c(C#N)c1Cl`, the “inhibition zone (IZ)” value was “inactive”.

Regarding `CCCSc1c(Cl)c(N)c(C#N)c(SCCC)c1C#N`, the “inhibition zone (IZ)” value is “inactive”.

The assay is the same for the next values; noted with them: ATCC 14579, 24 h, read-out: IZ.
Consider `N#Cc1c(F)c(Cl)c(Nc2ccc(Cl)cc2)c(C#N)c1F`, for which the zone of inhibition at 1000 µg/mL came out at 12.2 mm.

Regarding `N#Cc1c(F)c(F)c(NCc2ccccc2)c(C#N)c1F`, the zone of inhibition at 1000 µg/mL was found to be 18.1 mm.

Turning to `N#Cc1c(N)c(Cl)c(F)c(C#N)c1F`, the zone of inhibition at 1000 µg/mL is 7.4 mm.

On to `CCCSc1c(Cl)c(SCCC)c(C#N)c(F)c1C#N`, for which the zone of inhibition at 1000 µg/mL was 7.5 mm.

As to `CCCSc1c(Cl)c(N)c(C#N)c(Cl)c1C#N`, the zone of inhibition at 1000 µg/mL was 7 mm.

Take `CCCSc1c(Cl)c(N)c(C#N)c(F)c1C#N`: the zone of inhibition at 1000 µg/mL came out at 7.6 mm.

`CCn1cc(C(=O)O)c(=O)c2cc(F)c(N3CCNCC3)cc21` [NORFLOXACIN]: the zone of inhibition at 1000 µg/mL was determined as 15.2 mm.

The values above are taken from ChEMBL document CHEMBL2375320, “Synthesis and antimicrobial activity of polyhalo isophthalonitrile derivatives” (2013).
